Calls of active or inactive are those of the source. The rule behind the calls is not given here.
Experiments:
Microsporum canis = assay: Antimicrobial activity against Microsporum canis at 0.4 umol/mL by broth microdilution method; assay type: functional, organism-based
Outline: (§1)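 Broth dilution in defined medium against clinical isolates of each organism.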

[1] = system: Trichophyton mentagrophytes; assay: Antimicrobial activity against Trichophyton mentagrophytes at 0.4 umol/mL by broth microdilution method; assay type: functional, organism-based; outline: as §1
Pseudomonas aeruginosa = assay: Antimicrobial activity against Pseudomonas aeruginosa at 0.4 umol/mL by broth microdilution method; assay type: functional, organism-based; outline: as §1
Staphylococcus aureus = assay: Antimicrobial activity against Staphylococcus aureus at 0.4 umol/mL by broth microdilution method; assay type: functional, organism-based; outline: as §1
Candida albicans = assay: Antimicrobial activity against Candida albicans at 0.4 umol/mL by broth microdilution method; assay type: functional, organism-based; outline: as §1
Epidermophyton floccosum = assay: Antimicrobial activity against Epidermophyton floccosum at 0.4 umol/mL by broth microdilution method; assay type: functional, organism-based; outline: as §1
[2] = biological target: Bifunctional purine biosynthesis protein ATIC (Homo sapiens) (UniProt P31939); assay: Inhibition of Escherichia coli IMP cyclohydrolase (unknown origin) assessed as ratio of compound concentration for 50% inhibition of enzyme activity to 1.7 to 3 x 10^-5 M of substrate concentration
Outline: (§2)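 Enzymes partially purified from Escherichia coli B. Substrate at 1.7-3.0 × 10^-5 M. Value is the ratio of inhibitor concentration giving 50% inhibition to substrate concentration.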

Escherichia coli [3] = assay: Inhibition of Escherichia coli IMP dehydrogenase assessed as ratio of compound concentration for 50% inhibition of enzyme activity to 1.7 to 3 x 10^-5 M of substrate concentration; outline: as §2
Escherichia coli [4] = assay: Inhibition of Escherichia coli adenylosuccinate synthetase assessed as ratio of compound concentration for 50% inhibition of enzyme activity to 1.7 to 3 x 10^-5 M of substrate concentration; outline: as §2
Human alphaherpesvirus 1 = assay: Antiviral activity against HSV1 infected in human KB cells assessed as inhibition of virus-induced cytopathic effect after 72 hrs relative to control; assay type: functional, organism-based
Outline: (§3)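 Cell monolayers (18-24 h) infected with 320 CCID50 of virus; compound added within 15 min at half-log dilutions from 1000 to 1 μg/mL. After 72 h at 37 °C, CPE and cytotoxicity scored microscopically (0-4). Virus rating = sum of (control CPE − treated CPE) over drug levels, halved at any level showing toxicity.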

KB [5] = assay: Antiviral activity against Rhinovirus type 13 infected in human KB cells assessed as inhibition of virus-induced cytopathic effect after 72 hrs relative to control; assay type: functional, cell-based; conditions: Human rhinovirus A13; outline: as §3
Human respirovirus 3 = assay: Antiviral activity against Parainfluenza virus 3 infected in human KB cells assessed as inhibition of virus-induced cytopathic effect after 72 hrs relative to control; assay type: functional, organism-based; outline: as §3
Human alphaherpesvirus 2 = assay: Antiviral activity against HSV2 infected in human KB cells assessed as inhibition of virus-induced cytopathic effect after 72 hrs relative to control; assay type: functional, organism-based; outline: as §3
Ehrlich [6] = assay: Inhibition of guanine nucleotide biosynthesis in mouse EAC assessed as [14C]hypoxanthine incorporation at 1 mM after 60 mins by TLC analysis; assay type: functional; conditions: 1 h
Outline: (§4)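 Ehrlich ascites tumor cells (about 6 × 10^6 cells/mL) preincubated 20 min at 37 °C with or without 1 mM compound. [14C]hypoxanthine (55 μCi/μmol) then added to 0.1 mM final for 60 min. Label in adenine or guanine nucleotides of the acid-soluble fraction measured by TLC; inhibition calculated against untreated cells.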

Vaccinia virus = assay: Antiviral activity against Vaccinia virus infected in human KB cells assessed as inhibition of virus-induced cytopathic effect after 72 hrs relative to control; assay type: functional, organism-based; conditions: Orthopoxvirus vaccinia; outline: as §3
Ehrlich [7] = assay: Inhibition of adenine nucleotide biosynthesis in mouse EAC assessed as [14C]hypoxanthine incorporation at 1 mM after 60 mins by TLC analysis; assay type: functional; conditions: 1 h; outline: as §4
KB [8] = assay: Antiviral activity against Adenovirus type 3 infected in human KB cells assessed as inhibition of virus-induced cytopathic effect after 72 hrs relative to control; assay type: functional, cell-based; conditions: Human adenovirus 3; outline: as §3
Escherichia coli [9] = assay: Antimicrobial activity against Escherichia coli at 0.0025 to 0.125 umol/mL by broth microdilution method; assay type: functional, organism-based; outline: as §1
Influenza B virus [10] = assay: Antiviral activity against Influenza B virus Lee infected in Swiss-Webster mouse assessed as host mean survival days at 12.5 mg/kg, po qd for 9 days; assay type: functional, B/Lee/1940
Influenza B virus [11] = assay: Antiviral activity against Influenza B virus Lee infected in Swiss-Webster mouse assessed as host mean survival days at 40 mg/kg, po qd for 9 days; assay type: functional, B/Lee/1940
Influenza B virus [12] = assay: Antiviral activity against Influenza B virus Lee infected in Swiss-Webster mouse assessed as host mean survival days at 10 mg/kg, po qd for 9 days; assay type: functional, B/Lee/1940
Influenza B virus [13] = assay: Antiviral activity against Influenza B virus Lee infected in Swiss-Webster mouse assessed as host mean survival days at 50 mg/kg, po qd for 9 days; assay type: functional, B/Lee/1940
Influenza B virus [14] = assay: Antiviral activity against Influenza B virus Lee infected in Swiss-Webster mouse assessed as host mean survival days at 100 mg/kg, po qd for 9 days; assay type: functional, B/Lee/1940

Sequence of Bifunctional purine biosynthesis protein ATIC (Homo sapiens) (P31939 whole entry, looked up): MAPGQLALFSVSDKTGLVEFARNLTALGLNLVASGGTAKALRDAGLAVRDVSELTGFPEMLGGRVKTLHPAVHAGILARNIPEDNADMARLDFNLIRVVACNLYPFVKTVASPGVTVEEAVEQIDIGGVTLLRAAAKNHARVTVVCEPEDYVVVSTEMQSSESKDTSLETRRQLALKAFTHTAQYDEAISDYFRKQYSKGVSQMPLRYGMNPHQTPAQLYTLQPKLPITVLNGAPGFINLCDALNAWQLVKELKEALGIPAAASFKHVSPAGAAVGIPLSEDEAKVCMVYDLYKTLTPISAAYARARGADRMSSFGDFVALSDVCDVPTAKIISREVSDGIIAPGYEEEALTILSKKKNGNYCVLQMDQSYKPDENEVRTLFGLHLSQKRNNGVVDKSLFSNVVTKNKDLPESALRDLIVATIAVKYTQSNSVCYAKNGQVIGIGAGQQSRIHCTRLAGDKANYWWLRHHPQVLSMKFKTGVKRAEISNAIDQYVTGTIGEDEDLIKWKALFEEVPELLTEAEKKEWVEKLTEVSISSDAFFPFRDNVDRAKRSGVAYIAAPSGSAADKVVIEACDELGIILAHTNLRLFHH

CN(C)/C=N/c1cc2c(ncn2[C@@H]2O[C@H](CO)[C@@H](O)[C@H]2O)c(=O)[nH]1
Activity (Microsporum canis): inactive | Activity [1]: inactive | Activity (Pseudomonas aeruginosa): inactive | Activity (Staphylococcus aureus): inactive | Activity (Candida albicans): inactive | Activity (Epidermophyton floccosum): inactive

NC(=O)c1ncn([C@@H]2O[C@H](COP(=O)(O)O)[C@@H](O)[C@H]2O)n1
Ratio [2]: 0.46 | Ratio (Escherichia coli [3]): 0.016 | Ratio (Escherichia coli [4]): 160

CC(=O)OC[C@H]1O[C@@H](n2cnc(C(N)=O)c2CC#N)[C@H](OC(C)=O)[C@@H]1OC(C)=O
Activity (Microsporum canis): inactive | Activity [1]: inactive | Activity (Pseudomonas aeruginosa): inactive | Activity (Staphylococcus aureus): inactive | Activity (Candida albicans): inactive | Activity (Epidermophyton floccosum): inactive

COC(=O)c1c(CC#N)ncn1C1CCCCO1 (centres undefined)
Activity (Microsporum canis): inactive | Activity [1]: inactive | Activity (Pseudomonas aeruginosa): inactive | Activity (Staphylococcus aureus): inactive | Activity (Candida albicans): inactive | Activity (Epidermophyton floccosum): inactive

C[C@H]1O[C@@H](n2cnc3c(=O)[nH]c(N)cc32)[C@H](O)[C@@H]1O
Activity (Microsporum canis): inactive | Activity (Human alphaherpesvirus 1): Active | Activity [1]: inactive | Activity (Pseudomonas aeruginosa): inactive | Activity (Staphylococcus aureus): inactive | Activity (Candida albicans): inactive | Activity (KB [5]): inactive | Activity (Epidermophyton floccosum): inactive | Activity (Human respirovirus 3): inactive

NC(=O)c1ncn([C@@H]2O[C@H](CO)[C@@H](O)[C@H]2O)n1 [RIBAVIRIN]
Activity (Human alphaherpesvirus 1): Active | Activity (Human alphaherpesvirus 2): Active | inhibition at 1000 µM (Ehrlich [6]): 65% | Activity (Vaccinia virus): Active | inhibition at 1000 µM (Ehrlich [7]): 14% | Activity (KB [5]): Active | Activity (Human respirovirus 3): Active | Activity (KB [8]): Active

Nc1cc2c(ncn2[C@@H]2O[C@H](COP(=O)(O)O)[C@@H](O)[C@H]2O)c(=O)[nH]1
Activity (Microsporum canis): inactive | Activity (Human alphaherpesvirus 1): Active | Activity (Human alphaherpesvirus 2): Active | Activity [1]: inactive | Activity (Pseudomonas aeruginosa): inactive | Activity (Staphylococcus aureus): inactive | inhibition at 1000 µM (Ehrlich [6]): 68% | Ratio (Escherichia coli [3]): 0.068 | Activity (Vaccinia virus): Active | Activity (Candida albicans): inactive | inhibition at 1000 µM (Ehrlich [7]): 18% | Ratio (Escherichia coli [4]): 20 | Activity (KB [5]): Active | Activity (Epidermophyton floccosum): inactive | Activity (Human respirovirus 3): Active | Activity (KB [8]): Active

Nc1cc2ncn([C@@H]3O[C@H](CO)[C@@H](O)[C@H]3O)c2c(=O)[nH]1
Activity (Escherichia coli [9]): Active

COC(=O)c1ncn(C2CCCCO2)c1CC#N (centres undefined)
Activity (Microsporum canis): inactive | Activity [1]: inactive | Activity (Pseudomonas aeruginosa): inactive | Activity (Staphylococcus aureus): inactive | Activity (Candida albicans): inactive | Time (Influenza B virus [10]): >0.3 days | Activity (Epidermophyton floccosum): inactive

C[C@H]1O[C@@H](n2cnc(C(N)=O)c2CC#N)[C@H](O)[C@@H]1O
Activity (Microsporum canis): inactive | Activity [1]: inactive | Activity (Pseudomonas aeruginosa): inactive | Activity (Staphylococcus aureus): inactive | Activity (Candida albicans): inactive | Activity (Epidermophyton floccosum): inactive

CC(=O)Nc1cc2[nH]cnc2c(=O)[nH]1
Activity (Microsporum canis): inactive | Activity [1]: inactive | Activity (Pseudomonas aeruginosa): inactive | Activity (Staphylococcus aureus): inactive | Activity (Candida albicans): inactive | Activity (Epidermophyton floccosum): inactive

COC(=O)c1ncn([C@@H]2O[C@H](C)[C@@H](OC(C)=O)[C@H]2OC(C)=O)c1CC#N
Activity (Microsporum canis): inactive | Activity [1]: inactive | Activity (Pseudomonas aeruginosa): inactive | Activity (Staphylococcus aureus): inactive | Activity (Candida albicans): inactive | Activity (Epidermophyton floccosum): inactive

Nc1cc2[nH]cnc2c(=O)[nH]1 [DEZAGUANINE]
Activity (Microsporum canis): inactive | Activity (Human alphaherpesvirus 1): Active | Activity (Human alphaherpesvirus 2): Active | Activity [1]: inactive | Activity (Pseudomonas aeruginosa): inactive | Activity (Staphylococcus aureus): inactive | inhibition at 1000 µM (Ehrlich [6]): 40% | Activity (Escherichia coli [9]): Active | Activity (Vaccinia virus): Active | Activity (Candida albicans): inactive | inhibition at 1000 µM (Ehrlich [7]): 20% | Time (Influenza B virus [11]): 0.23 days | Time (Influenza B virus [12]): >0.3 days | Activity (KB [5]): Active | Activity (Epidermophyton floccosum): inactive | Activity (Human respirovirus 3): Active | Activity (KB [8]): Active

C[C@H]1O[C@@H](n2cnc3cc(N)[nH]c(=O)c32)[C@H](O)[C@@H]1O
Activity (Microsporum canis): inactive | Activity [1]: inactive | Activity (Pseudomonas aeruginosa): inactive | Activity (Staphylococcus aureus): inactive | Activity (Candida albicans): inactive | Activity (Epidermophyton floccosum): inactive

N#CCc1c(C(N)=O)ncn1C1CCCCO1 (centres undefined)
Activity (Microsporum canis): inactive | Activity [1]: inactive | Activity (Pseudomonas aeruginosa): inactive | Activity (Staphylococcus aureus): inactive | Activity (Candida albicans): inactive | Activity (Epidermophyton floccosum): inactive

C1=COCCC1
Activity (Microsporum canis): inactive | Activity [1]: inactive | Activity (Pseudomonas aeruginosa): inactive | Activity (Staphylococcus aureus): inactive | Activity (Candida albicans): inactive | Activity (Epidermophyton floccosum): inactive

Nc1cc2ncn(C3CCCCO3)c2c(=O)[nH]1 (centres undefined)
Activity (Microsporum canis): inactive | Activity (Human alphaherpesvirus 1): Active | Activity [1]: inactive | Activity (Pseudomonas aeruginosa): inactive | Activity (Staphylococcus aureus): inactive | Activity (Candida albicans): inactive | Activity (KB [5]): Active | Activity (Epidermophyton floccosum): inactive | Activity (Human respirovirus 3): inactive

N#CCc1c(C(N)=O)ncn1[C@@H]1O[C@H](CO)[C@@H](O)[C@H]1O
Activity (Microsporum canis): inactive | Activity (Human alphaherpesvirus 1): Active | Activity (Human alphaherpesvirus 2): Active | Activity [1]: inactive | Activity (Pseudomonas aeruginosa): inactive | Activity (Staphylococcus aureus): inactive | Time (Influenza B virus [13]): 0.118 days | inhibition at 1000 µM (Ehrlich [6]): 11% | Time (Influenza B virus [14]): >0.3 days | Activity (Vaccinia virus): inactive | Activity (Candida albicans): inactive | inhibition at 1000 µM (Ehrlich [7]): 6% | Activity (KB [5]): inactive | Time (Influenza B virus [10]): >0.3 days | Activity (Epidermophyton floccosum): inactive | Activity (Human respirovirus 3): inactive

Nc1cc2c(ncn2C2CCCCO2)c(=O)[nH]1 (centres undefined)
Activity (Microsporum canis): inactive | Activity [1]: inactive | Activity (Pseudomonas aeruginosa): inactive | Activity (Staphylococcus aureus): inactive | Activity (Candida albicans): inactive | Activity (Epidermophyton floccosum): inactive

CC(=O)Nc1cc2c(ncn2[C@@H]2O[C@H](COC(C)=O)[C@@H](OC(C)=O)[C@H]2OC(C)=O)c(=O)[nH]1
Activity (Microsporum canis): inactive | Activity [1]: inactive | Activity (Pseudomonas aeruginosa): inactive | Activity (Staphylococcus aureus): inactive | Activity (Candida albicans): inactive | Activity (Epidermophyton floccosum): inactive

CC(=O)O[C@@H]1O[C@H](C)[C@@H](OC(C)=O)[C@H]1OC(C)=O
Activity (Microsporum canis): inactive | Activity [1]: inactive | Activity (Pseudomonas aeruginosa): inactive | Activity (Staphylococcus aureus): inactive | Activity (Candida albicans): inactive | Activity (Epidermophyton floccosum): inactive

COC(=O)c1c(CC#N)ncn1[C@@H]1O[C@H](C)[C@@H](OC(C)=O)[C@H]1OC(C)=O
Activity (Microsporum canis): inactive | Activity [1]: inactive | Activity (Pseudomonas aeruginosa): inactive | Activity (Staphylococcus aureus): inactive | Activity (Candida albicans): inactive | Activity (Epidermophyton floccosum): inactive
